Results from PMC3960997 (Biochimica et biophysica acta, 2013).

Experiments:
full length TDP-43 [1] = target: T1, full length TDP-43 (Homo sapiens, UniProt Q13148); assay: Inhibition of bt-TG12 binding to full length TDP-43
In short: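 In the same Tris pH 7.0 buffer, GST-tagged full-length TDP-43 (1.6 nM) was preincubated 15-30 min at RT with test-compound dilutions. 1.0 nM biotinylated TG12 was then added for 2 hr at RT. Streptavidin Tb donor and anti-GST d2 acceptor (2.6 μg/mL) were added for 1 hr, then time-resolved fluorescence 665/620 ratio. IC50 from three-parameter dose-response fit; geometric means of four determinations.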

full length TDP-43 [2] = target: T1, full length TDP-43; assay: Inhibition of UBQLN2 binding to full length TDP-43
In short: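 Test-compound dilutions were preincubated 15-30 min at room temperature with GST-tagged full-length TDP-43 (100 ng/mL, 1.6 nM) in 20 mM Tris pH 7.0, 2 mM MgCl₂, 0.05% CHAPS, 1% glycerol. HIS-UBQLN2 (100 ng/mL, 1.4 nM) was added for 2 hr at RT. Anti-GST Tb donor plus anti-HIS d2 acceptor were added for 1 hr. Read-out was TR-FRET 665/620 nm ratio (ex 330 nm). IC50 from three-parameter fit; geometric mean of four determinations.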

full length TDP-43 [3] = target: T1, full length TDP-43; assay: Mode of inhibition of UBQLN2 binding to full length TDP-43
In short: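 Saturation series: GST-tagged full-length TDP-43 (100 ng/mL, 1.6 nM) with HIS-UBQLN2 (1.0–60 nM), plus oligonucleotide (0–1 μM) or test compound (0–32 μM), 2 hr at RT. Anti-GST/anti-HIS HTRF antibodies were added for 1 hr; nonspecific binding taken without TDP-43. Global nonlinear fits to mixed versus noncompetitive inhibition models compared by F-test; Ki from global model. Duplicates, repeated at least three times.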

[4] = target: T2, C-terminal TDP-43 (261-414 aa) (Homo sapiens, UniProt Q13148); assay: Mode of inhibition of UBQLN2 binding to C-terminal TDP-43
In short: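 GST-tagged C-terminal TDP-43 (261-414 aa, 4.6 nM) was incubated 2 hr at RT with a HIS-UBQLN2 concentration series, with no test compound or 1, 3.2, 10 or 32 μM. Anti-GST/anti-HIS HTRF antibodies were added for 1 hr, then TR-FRET ratio; nonspecific binding measured without TDP-43. Saturation isotherms globally fitted to a competitive inhibition model. Duplicates, repeated at least three times.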

[5] = target: T2, C-terminal TDP-43 (261-414 aa); assay: UBQLN2 saturation binding to C-terminal TDP-43; settings: read-out: KD for UBQLN2 binding to C-terminal TDP-43, C-terminal TDP-43 (261-414 aa) 4.6 nM, n=4
[6] = target: T3, N-terminal TDP-43 (1-260 aa) (Homo sapiens, UniProt Q13148); assay: UBQLN2 saturation binding to N-terminal TDP-43; settings: N-terminal TDP-43 (1-260 aa) 2.2 nM, data not shown
[7] = target: T3, N-terminal TDP-43 (1-260 aa); assay: Inhibition of bt-TG12 binding to N-terminal TDP-43; settings: 1.0 nM bt-TG12, N-terminal TDP-43 2.2 nM, n=3
In short: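 GST-tagged N-terminal TDP-43 (1-260 aa; 100 ng/mL, 2.2 nM) was incubated 2 hr at RT with 1.0 nM biotinylated TG12 and either unlabeled oligonucleotide (1 pM–1 μM) or HIS-UBQLN2 (0.3 pM–0.3 μM). Streptavidin Tb donor plus anti-GST d2 acceptor (2.6 μg/mL) were added for 1 hr. Normalized to % bound (0% = 1.0 μM unlabeled TG12); IC50 from three-parameter fit. Duplicates, experiment repeated three times.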

full length TDP-43 [8] = target: T1, full length TDP-43; assay: Mode of inhibition of bt-TG12 binding to full length TDP-43; settings: F-test comparison of global fits with the mixed inhibition model
In short: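 Biotinylated TG12 (3–1300 pM) was incubated 2 hr at RT with GST-tagged full-length TDP-43 (1.6 nM), without or with HIS-UBQLN2 (1.0, 3.2, 10, 32 nM). Streptavidin Tb donor and anti-GST d2 acceptor (2.6 μg/mL) were added for 1 hr; nonspecific binding measured without TDP-43. Global nonlinear fits to mixed versus noncompetitive inhibition models compared by F-test. Duplicates, repeated at least three times.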

[9] = target: N-terminal 6XHIS tagged full length UBQLN2 (human, UniProt Q9UHD9 1-624); assay: AlphaScreen or HTRF
Chain of N-terminal 6XHIS tagged full length UBQLN2 (Q9UHD9 whole entry): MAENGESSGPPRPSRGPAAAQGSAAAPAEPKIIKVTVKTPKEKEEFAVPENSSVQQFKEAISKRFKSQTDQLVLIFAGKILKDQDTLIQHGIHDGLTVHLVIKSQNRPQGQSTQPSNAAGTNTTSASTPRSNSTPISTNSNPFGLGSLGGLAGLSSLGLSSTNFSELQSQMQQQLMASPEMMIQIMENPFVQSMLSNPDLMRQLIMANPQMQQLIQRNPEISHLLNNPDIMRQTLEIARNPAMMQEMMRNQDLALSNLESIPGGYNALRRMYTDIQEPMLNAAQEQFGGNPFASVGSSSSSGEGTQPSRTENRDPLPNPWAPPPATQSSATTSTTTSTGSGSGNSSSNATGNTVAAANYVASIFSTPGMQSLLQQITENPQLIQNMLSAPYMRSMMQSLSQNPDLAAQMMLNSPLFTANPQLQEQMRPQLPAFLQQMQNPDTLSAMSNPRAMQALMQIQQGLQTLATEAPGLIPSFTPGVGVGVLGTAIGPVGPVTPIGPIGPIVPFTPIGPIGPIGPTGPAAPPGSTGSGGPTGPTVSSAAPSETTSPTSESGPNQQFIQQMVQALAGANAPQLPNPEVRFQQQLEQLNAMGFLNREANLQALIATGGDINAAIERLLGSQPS

T1 sequence (Q13148 whole entry): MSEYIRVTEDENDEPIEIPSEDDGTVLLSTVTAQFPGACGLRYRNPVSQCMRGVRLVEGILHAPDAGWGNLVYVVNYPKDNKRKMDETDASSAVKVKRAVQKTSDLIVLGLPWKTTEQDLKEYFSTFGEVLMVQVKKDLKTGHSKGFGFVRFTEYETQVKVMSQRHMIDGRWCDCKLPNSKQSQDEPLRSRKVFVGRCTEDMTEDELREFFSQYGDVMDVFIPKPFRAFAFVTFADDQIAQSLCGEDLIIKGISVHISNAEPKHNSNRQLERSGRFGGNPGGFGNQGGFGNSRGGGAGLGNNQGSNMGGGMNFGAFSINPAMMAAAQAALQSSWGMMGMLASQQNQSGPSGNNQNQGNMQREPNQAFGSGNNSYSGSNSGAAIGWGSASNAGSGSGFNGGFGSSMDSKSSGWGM
T3 sequence (Q13148 1-260): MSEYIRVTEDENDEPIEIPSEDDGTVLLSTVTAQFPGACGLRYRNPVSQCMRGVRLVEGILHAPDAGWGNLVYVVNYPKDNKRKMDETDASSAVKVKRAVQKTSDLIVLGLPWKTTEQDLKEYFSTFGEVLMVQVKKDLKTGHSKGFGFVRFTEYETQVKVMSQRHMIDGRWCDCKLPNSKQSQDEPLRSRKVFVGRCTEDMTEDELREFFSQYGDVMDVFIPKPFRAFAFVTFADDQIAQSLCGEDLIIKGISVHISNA

Question: What does the source list for “5′-CTGCTTTTTGCCTGTACTGGGTCTCTGTGGTT-3′ (DNA CTGCTTTTTGCCTGTACTGGGTCTCTGTGGTT; chemistry not given here) [TAR32, reference compound]”?
Answer: Fold IC50 relative to TG12 for inhibition of nucleic acid binding (full length TDP-43 [1]; bt-TG12 binding to full length TDP-43): ~ 10 fold; IC50 (full length TDP-43 [1]; read-out: IC50 (95% CI) inhibition of bt-TG12 binding to full length TDP-43, 1.0 nM bt-TG12, TDP-43 1.6 nM, geometric mean of four determinations (Section 2.4)): 16 nM

Question: Which results are given for COc1ccc(-c2cc(NCCCN(C)C)c3ccccc3n2)cc1 [AAQ1, (3-{[2-(4-methoxyphenyl)quinolin-4-yl]amino}propyl)dimethylamine]?
Answer: IC50 (full length TDP-43 [1]): 1000 nM; IC50 (full length TDP-43 [2]): 5500 nM; Fold less potent for inhibition of UBQLN2 binding compared to inhibition of nucleic acid binding to TDP-43 (full length TDP-43 [2]; full length TDP-43): 5 fold; Ki (full length TDP-43 [3]): 3400 nM; Mode of inhibition of UBQLN2 binding to full length TDP-43 (full length TDP-43 [3]; F-test comparison of global fits with the mixed inhibition model): competitive; Ki [4]: 4200 nM; Mode of inhibition of UBQLN2 binding to C-terminal TDP-43 ([4]; C-terminal TDP-43 (261-414 aa)): competitive

Question: CN(C)CCN(C)c1cc(-c2ccccc2)nc2ccccc12 [AAQ2, N-[2-(dimethylamino)ethyl]-N-methyl-2-phenylquinolin-4-amine] was tested. Which IC50 (full length TDP-43 [1]) did it give?
Answer: The IC50 was > 100 nM.

Question: And the “IC50 inhibition of bt-TG12 binding to TDP-43” value (full length TDP-43 [1]; 1.0 nM bt-TG12, TDP-43 1.6 nM)?
Answer: Its value is “no activity”.

Question: And the IC50 (full length TDP-43 [2])?
Answer: Its IC50 is > 100 nM.

Question: And the “IC50 inhibition of UBQLN2 binding to TDP-43” value (full length TDP-43 [2]; 1.4 nM UBQLN2, TDP-43 1.6 nM)?
Answer: Its value is “no activity”.

Question: Which results are given for “UBQLN2: N-terminal 6XHIS tagged full length UBQLN2 protein, custom made by ProteinTech Group”?
Answer: Kd [5]: 8.7 nM; UBQLN2 binding to N-terminal TDP-43 [6]: unable to detect appreciable UBQLN2 binding; IC50 for inhibition of bt-TG12 binding to N-terminal TDP-43 [7]: unable to inhibit; Mode of inhibition of bt-TG12 binding to full length TDP-43 (full length TDP-43 [8]): noncompetitive

B1: Human N-terminal GST tagged C-terminal TDP-43 (261-414 aa) (domain or fragment, UniProt Q13148 261-414, looked up)
chain: EPKHNSNRQLERSGRFGGNPGGFGNQGGFGNSRGGGAGLGNNQGSNMGGGMNFGAFSINPAMMAAAQAALQSSWGMMGMLASQQNQSGPSGNNQNQGNMQREPNQAFGSGNNSYSGSNSGAAIGWGSASNAGSGSGFNGGFGSSMDSKSSGWGM
Question: With B1 as the molecule, how does the Kd [9] read?
Answer: The Kd was 8.7 nM.
